{"source": "ChEMBL document CHEMBL4765452", "about": "“Discovery of (E)-N-(4-methyl-5-(3-(2-(pyridin-2-yl)vinyl)-1H-indazol-6-yl)thiazol-2-yl)-2-(4-methylpiperazin-1-yl)acetamide (IHMT-TRK-284) as a novel orally available type II TRK kinase inhibitor capable of overcoming multiple resistant mutants” (Eur J Med Chem, 2020)", "key": {"[1]": {"assay": "Half life in Beagle dog at 1 mg/kg, iv", "format": "ADME, organism-based, Canis lupus familiaris", "settings": "in vivo"}, "[2]": {"assay": "Tmax in Beagle dog at 5 mg/kg, po", "format": "ADME, organism-based, Canis lupus familiaris", "settings": "in vivo", "method_in_brief": "(§1)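 Single-dose PK in mice, Sprague Dawley rats and beagle dogs, given i.v. (1 mg/kg) or p.o. (10 mg/kg mice and rats; 5 mg/kg dogs). AUC0-t, T1/2, Tmax and oral bioavailability (F) derived from plasma profiles.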"}, "BaF3 [3]": {"tested_on": "BaF3", "assay": "Antitumor activity against mouse BAF3 cells harboring LMNA fused TRKA-F589L mutant allografted in nude mouse assessed as tumor growth inhibition at 80 mg/kg, po administered once daily for 10 days relative to control", "format": "functional", "settings": "240 h, time 10 day, read-out: TGI", "method_in_brief": "(§2)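 Nu/nu mice given 1 million BaF3 cells (TEL-TRKA, TEL-TRKB, TEL-TRKC, LMNA-TRKA-F589L or LMNA-TRKA-G667S) in DMEM, 1:1 with matrigel, injected subcutaneously into the right flank; oral gavage began at 200–400 mm³, 5 mice per group, compound in 0.5% methylcellulose/0.4% Tween 80 in ddH₂O, 10 days; tumor volume [(W²×L)/2] and body weight recorded daily; TGI versus vehicle.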"}, "[4]": {"assay": "Apparent volume of distribution in mouse at 1 mg/kg, iv", "format": "ADME, organism-based", "settings": "in vivo, read-out: Vz"}, "[5]": {"assay": "Apparent volume of distribution in Beagle dog at 1 mg/kg, iv", "format": "ADME, organism-based, Canis lupus familiaris", "settings": "in vivo, read-out: Vz"}, "[6]": {"assay": "Tmax in Sprague-Dawley rat at 10 mg/kg, po", "format": "ADME, organism-based", "settings": "in vivo", "method_in_brief": "as §1"}, "BaF3 [7]": {"tested_on": "BaF3", "assay": "Antitumor activity against mouse BAF3 cells harboring TEL fused TRKA allografted in nude mouse assessed as tumor growth inhibition at 80 mg/kg, po administered once daily for 10 days relative to control", "format": "functional", "settings": "240 h, time 10 day, read-out: TGI", "method_in_brief": "as §2"}, "[8]": {"assay": "Apparent clearance in mouse at 1 mg/kg, iv", "format": "ADME, organism-based", "settings": "in vivo"}, "[9]": {"assay": "Toxicity in mouse xenografted with mouse BAF3 cells harboring TEL fused TRKA assessed as effect on animals behaviour at 40 to 80 mg/kg, po administered once daily for 10 days", "format": "organism-based", "settings": "in vivo, 240 h, dose 40-80 mg/kg/day, time 10 day", "method_in_brief": "(§3)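 nu/nu mice were given subcutaneous right-flank implants in 1:1 DMEM/matrigel: 1 million BaF3 fusion cells or 5 million KM-12-LUC cells. Oral gavage started at 150–200 mm3 (xenograft) or 200–400 mm3 (allograft). Dosing used 40 or 80 mg/kg in HKI vehicle (0.5% methylcellulose/0.4% Tween 80 in ddH2O), with 5 mice per group. Body weight was recorded daily and behaviour observed.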"}, "[10]": {"assay": "Cmax in Beagle dog at 1 mg/kg, iv", "format": "ADME, organism-based, Canis lupus familiaris", "parameters": "route intravenous, dose 1 mg/kg", "settings": "in vivo"}, "[11]": {"molecular_target": "VEGFR2 (vascular endothelial growth factor receptor 2), wild type, TEL fusion (Homo sapiens, UniProt P35968)", "sequence (P35968 whole entry, the tested form may be a part)": "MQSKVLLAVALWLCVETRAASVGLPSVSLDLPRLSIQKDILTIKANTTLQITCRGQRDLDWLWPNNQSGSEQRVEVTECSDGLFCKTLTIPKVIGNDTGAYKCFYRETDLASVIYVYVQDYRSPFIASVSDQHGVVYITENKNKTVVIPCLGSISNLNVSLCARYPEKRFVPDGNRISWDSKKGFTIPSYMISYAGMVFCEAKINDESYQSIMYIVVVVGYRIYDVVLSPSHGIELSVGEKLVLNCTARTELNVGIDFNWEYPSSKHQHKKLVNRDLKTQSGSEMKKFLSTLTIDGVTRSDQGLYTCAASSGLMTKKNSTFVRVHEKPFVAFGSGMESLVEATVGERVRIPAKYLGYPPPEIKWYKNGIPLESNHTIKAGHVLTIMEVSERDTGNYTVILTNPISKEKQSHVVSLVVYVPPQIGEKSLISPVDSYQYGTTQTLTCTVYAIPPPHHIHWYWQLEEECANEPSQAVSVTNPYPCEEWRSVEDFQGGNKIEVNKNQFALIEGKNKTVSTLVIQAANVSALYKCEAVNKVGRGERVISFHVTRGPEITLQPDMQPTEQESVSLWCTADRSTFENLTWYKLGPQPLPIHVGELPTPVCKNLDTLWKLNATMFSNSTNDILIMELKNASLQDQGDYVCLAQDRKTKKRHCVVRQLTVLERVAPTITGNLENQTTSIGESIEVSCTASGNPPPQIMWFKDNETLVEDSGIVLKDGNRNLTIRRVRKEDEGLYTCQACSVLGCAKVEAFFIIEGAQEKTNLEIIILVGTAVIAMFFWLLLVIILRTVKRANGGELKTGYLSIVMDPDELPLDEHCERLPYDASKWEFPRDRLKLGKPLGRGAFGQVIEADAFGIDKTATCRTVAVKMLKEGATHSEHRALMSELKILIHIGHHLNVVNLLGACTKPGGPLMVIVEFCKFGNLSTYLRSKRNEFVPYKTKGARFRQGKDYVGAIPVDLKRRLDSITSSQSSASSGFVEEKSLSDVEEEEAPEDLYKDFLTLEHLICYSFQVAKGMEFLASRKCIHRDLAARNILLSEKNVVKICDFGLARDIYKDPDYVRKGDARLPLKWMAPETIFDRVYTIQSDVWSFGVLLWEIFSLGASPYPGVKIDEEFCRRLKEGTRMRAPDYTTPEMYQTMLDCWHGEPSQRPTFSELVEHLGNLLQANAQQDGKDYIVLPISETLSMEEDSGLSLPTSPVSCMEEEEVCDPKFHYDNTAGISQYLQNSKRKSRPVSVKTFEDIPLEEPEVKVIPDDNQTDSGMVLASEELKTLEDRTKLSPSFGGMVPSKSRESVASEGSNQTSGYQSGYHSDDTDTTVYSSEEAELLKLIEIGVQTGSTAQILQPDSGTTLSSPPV", "assay": "Inhibition of wild type TEL fused VEGFR2 (unknown origin) transfected in mouse BAF3 cells assessed as growth inhibition after 72 hrs by CCK8 assay", "format": "cell-based", "settings": "mouse BaF3 cells transfected with wild type TEL-fused VEGFR2"}, "[12]": {"assay": "AUC (0 to t) in Sprague-Dawley rat at 1 mg/kg, iv", "format": "ADME, organism-based", "parameters": "dose 1 mg/kg", "settings": "in vivo", "method_in_brief": "(§4)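 Intravenous and oral arms were run in parallel in each species (mice, Sprague Dawley rats, beagle dogs). Exposure is reported as AUC0-t in ng/mL·h.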"}, "[13]": {"molecular_target": "High affinity nerve growth factor receptor (Homo sapiens, UniProt P04629)", "sequence (P04629 whole entry)": "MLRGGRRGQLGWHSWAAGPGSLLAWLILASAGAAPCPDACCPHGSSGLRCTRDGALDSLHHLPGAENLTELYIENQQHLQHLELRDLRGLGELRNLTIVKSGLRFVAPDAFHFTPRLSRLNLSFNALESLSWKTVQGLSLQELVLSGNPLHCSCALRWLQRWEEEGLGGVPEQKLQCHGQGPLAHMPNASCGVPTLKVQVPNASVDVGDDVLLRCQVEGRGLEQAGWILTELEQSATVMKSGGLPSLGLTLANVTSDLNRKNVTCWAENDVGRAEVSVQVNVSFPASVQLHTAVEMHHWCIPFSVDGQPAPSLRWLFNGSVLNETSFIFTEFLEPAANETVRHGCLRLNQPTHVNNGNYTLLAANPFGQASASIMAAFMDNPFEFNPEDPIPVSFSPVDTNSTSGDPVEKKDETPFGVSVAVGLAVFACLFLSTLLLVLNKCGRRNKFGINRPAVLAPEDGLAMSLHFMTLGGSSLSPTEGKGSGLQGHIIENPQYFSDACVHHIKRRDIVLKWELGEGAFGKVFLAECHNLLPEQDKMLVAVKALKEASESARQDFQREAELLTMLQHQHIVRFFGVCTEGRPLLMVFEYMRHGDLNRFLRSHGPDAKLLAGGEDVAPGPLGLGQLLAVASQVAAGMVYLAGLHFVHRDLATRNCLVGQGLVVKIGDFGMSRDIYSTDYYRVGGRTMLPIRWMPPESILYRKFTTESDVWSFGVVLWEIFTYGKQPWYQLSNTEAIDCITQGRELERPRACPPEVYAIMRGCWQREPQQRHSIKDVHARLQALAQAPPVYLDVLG", "assay": "Inhibition of human TRKA by Z-LYTE or ADP-Glo assay", "method_in_brief": "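Purified kinase proteins tested biochemically in Z'LYTE or ADP-Glo format.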"}, "[14]": {"assay": "Toxicity in mouse xenografted with mouse BAF3 cells harboring […] TRKA-G667S mutant assessed as effect on abnormal behaviour at 40 to 80 mg/kg, po administered twice daily for 10 days", "format": "organism-based", "settings": "in vivo, 240 h, dose 40-80 mg/kg, time 10 day", "method_in_brief": "as §3"}, "[15]": {"assay": "Apparent volume of distribution in mouse at 10 mg/kg, po", "format": "ADME, organism-based", "settings": "in vivo"}, "[16]": {"assay": "Toxicity in mouse xenografted with human […] cells assessed as effect on abnormal behaviour at 40 to 80 mg/kg, po administered once daily for 10 days", "format": "organism-based", "settings": "in vivo, 240 h, dose 40-80 mg/kg/day, time 10 day", "method_in_brief": "as §3"}, "[17]": {"tested_on": "High affinity nerve growth factor receptor (Homo sapiens), P04629 [G667C]", "sequence (P04629 whole entry G667C, looked up, the tested form may be a part)": "as the sequence (P04629 whole entry) above, with G667C counted along it", "assay": "Inhibition of LMNA fused TRKA G667C mutant (unknown origin) transfected in mouse BAF3 cells assessed as growth inhibition after 72 hrs by CCK8 assay", "format": "cell-based", "method_in_brief": "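TEL- or LMNA-fusion isogenic BaF3 lines grown in RPMI 1640 with 10% FBS and 1% penicillin/streptomycin at 37 °C, 5% CO₂; suspension cells collected by spinning at 800 rpm for 4 min before use; growth inhibition scored as GI₅₀.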"}, "KM12-Luc": {"tested_on": "KM12-Luc", "assay": "Induction of cell cycle arrest in human KM-12-LUC cells assessed as accumulation at G0/G1 phase at 0.01 to 10 uM after 24 hrs by PI/RNase staining based flow cytometric analysis", "format": "functional", "settings": "dose 0.01-10 µM", "method_in_brief": "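KM-12-LUC cells treated with DMSO or serially diluted compound. Cells fixed in cold 70% ethanol overnight at −20 °C, then stained with PI/RNase buffer. Cell cycle distribution measured by flow cytometry.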"}, "[18]": {"assay": "AUC (0 to t) in mouse at 1 mg/kg, iv", "format": "ADME, organism-based", "parameters": "dose 1 mg/kg", "settings": "in vivo", "method_in_brief": "as §4"}, "[19]": {"assay": "Cmax in mouse at 1 mg/kg, iv", "format": "ADME, organism-based", "parameters": "route intravenous, dose 1 mg/kg", "settings": "in vivo"}, "[20]": {"assay": "Tmax in mouse at 10 mg/kg, po", "format": "ADME, organism-based", "settings": "in vivo", "method_in_brief": "as §1"}, "BaF3 [21]": {"tested_on": "BaF3", "assay": "Inhibition of LMNA fused TRKA G667S mutant (unknown origin) transfected in mouse BAF3 cells assessed as growth inhibition after 72 hrs by CCK8 assay", "format": "cell-based", "settings": "Homo sapiens"}, "[22]": {"assay": "AUC (0 to t) in Beagle dog at 1 mg/kg, iv", "format": "ADME, organism-based, Canis lupus familiaris", "parameters": "dose 1 mg/kg", "settings": "in vivo", "method_in_brief": "as §4"}, "[23]": {"assay": "Antitumor activity against human […] cells xenografted in nude mouse assessed as tumor growth inhibition at 40 mg/kg, po administered once daily for 10 days relative to control", "format": "functional", "settings": "KM12-Luc, 240 h, time 10 day, read-out: TGI", "method_in_brief": "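Nu/nu mice given 5 million KM-12-LUC cells in DMEM, 1:1 with matrigel, injected subcutaneously into the right flank; oral gavage started at tumor size 150–200 mm³, 5 mice per group, compound in 0.5% methylcellulose/0.4% Tween 80 in ddH₂O; body weight and tumor volume [(W²×L)/2] measured daily; TGI versus vehicle.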"}, "[24]": {"assay": "Cmax in Sprague-Dawley rat at 1 mg/kg, iv", "format": "ADME, organism-based", "parameters": "route intravenous, dose 1 mg/kg", "settings": "in vivo"}, "BaF3 [25]": {"tested_on": "BaF3", "assay": "Antitumor activity against mouse BAF3 cells harboring TEL fused TRKC allografted in nude mouse assessed as tumor growth inhibition administered orally once daily for 10 days", "format": "functional, cell-based", "settings": "dose 40-80 mg/kg/day, time 10.0 day", "method_in_brief": "as §2"}, "[26]": {"assay": "Apparent clearance in Sprague-Dawley rat at 10 mg/kg, po", "format": "ADME, organism-based", "settings": "in vivo, read-out: CLz/F (converted)"}, "[27]": {"assay": "AUC (0 to t) in mouse at 10 mg/kg, po", "format": "ADME, organism-based", "parameters": "dose 10 mg/kg", "settings": "in vivo", "method_in_brief": "as §4"}, "[28]": {"assay": "Inhibition of LMNA fused TRKA G667S mutant (unknown origin) transfected in mouse BaF3 cells assessed as reduction in phosphorylation at Y490 residue after 2 hrs by Western blot analysis", "settings": "Homo sapiens, BaF3, 2 h"}, "[29]": {"assay": "Toxicity in mouse xenografted with mouse BAF3 cells harboring TEL fused TRKC assessed as effect on animals behaviour at 40 to 80 mg/kg, po administered once daily for 10 days", "format": "organism-based", "settings": "in vivo, 240 h, dose 40-80 mg/kg/day, time 10 day", "method_in_brief": "as §3"}}, "note": "Activity calls are given as the source filed them. The rule behind the calls is not given here.", "data": [{"smiles": "Cc1nc(NC(=O)CN2CCN(C)CC2)sc1-c1ccc2c(/C=C/c3ccccn3)n[nH]c2c1", "values": [{"measurement": "t1/2", "setting": "[1]", "value": 1.8, "unit": "min"}, {"measurement": "Tmax", "setting": "[2]", "value": 4.3, "unit": "h"}, {"measurement": "inhibition in vivo at 80 mg/kg/day", "setting": "BaF3 [3]", "value": 87.7, "unit": "%"}, {"measurement": "Vd", "setting": "[4]", "value": 4.93, "unit": "L/kg"}, {"measurement": "Vd", "setting": "[5]", "value": 17.5, "unit": "L/kg"}, {"measurement": "Tmax", "setting": "[6]", "value": 4.7, "unit": "h"}, {"measurement": "inhibition in vivo at 80 mg/kg/day", "setting": "BaF3 [7]", "value": 67.5, "unit": "%"}, {"measurement": "CLz/F", "setting": "[8]", "value": 21.7, "unit": "mL/min/kg"}, {"measurement": "Activity", "setting": "[9]", "value": "Non-Toxic"}, {"measurement": "Cmax", "setting": "[10]", "value": 284, "unit": "ng/mL"}, {"measurement": "GI50 at 72 h", "setting": "[11]", "value": 1180, "unit": "nM"}, {"measurement": "AUC(0-t)", "setting": "[12]", "value": 393, "unit": "ng·h/mL"}, {"measurement": "IC50", "setting": "[13]", "value": 10.5, "unit": "nM"}, {"measurement": "Activity", "setting": "[14]", "value": "Non-Toxic"}, {"measurement": "Vz", "setting": "[15]", "value": 31.567, "unit": "L/kg"}, {"measurement": "Activity", "setting": "[16]", "value": "Non-Toxic"}, {"measurement": "GI50", "setting": "[17]", "value": 34, "unit": "nM"}, {"measurement": "Activity", "setting": "KM12-Luc", "value": "Active"}, {"measurement": "AUC(0-t)", "setting": "[18]", "value": 748, "unit": "ng·h/mL"}, {"measurement": "Cmax", "setting": "[19]", "value": 1110, "unit": "ng/mL"}, {"measurement": "Tmax", "setting": "[20]", "value": 1.5, "unit": "h"}, {"measurement": "GI50", "setting": "BaF3 [21]", "value": 2, "unit": "nM"}, {"measurement": "AUC(0-t)", "setting": "[22]", "value": 323, "unit": "ng·h/mL"}, {"measurement": "inhibition in vivo at 40 mg/kg/day", "setting": "[23]", "value": 93.4, "unit": "%"}, {"measurement": "Cmax", "setting": "[24]", "value": 363, "unit": "ng/mL"}, {"measurement": "Activity", "setting": "BaF3 [25]", "value": "Dose-dependent effect"}, {"measurement": "CL/F", "setting": "[26]", "value": 170, "unit": "mL/min/kg"}, {"measurement": "AUC(0-t)", "setting": "[27]", "value": 1430, "unit": "ng·h/mL"}, {"measurement": "EC50", "setting": "[28]", "value": 74, "unit": "nM"}, {"measurement": "Activity", "setting": "[29]", "value": "Non-Toxic"}]}]}
